According to ChEMBL document CHEMBL3098013, “Novel pyrazole integrated 1,3,4-oxadiazoles: synthesis, characterization and antimicrobial evaluation” (2014):
In brackets after ≈: the same amount, converted by molar mass.

Legend:
Assay type in all cases: functional
[1] = test system: Fusarium verticillioides; test: Antimicrobial activity against Fusarium moniliforme MTCC 156 after 48 hrs by microdilution method; conditions: MTCC 156, 48 h
Summary of the method: (§1)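 The minimal inhibitory concentration was determined by dilution, alongside minimal bactericidal concentration for bacterial strains and minimal fungicidal concentration for fungal strains. Tests were run in six replicates, and the value is the mean of at least three determinations.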

[2] = test system: Fusarium oxysporum; test: Antimicrobial activity against Fusarium oxysporum MTCC 284 after 48 hrs by microdilution method; conditions: MTCC 284, 48 h; summary of the method: as §1
[3] = test system: Aspergillus niger; test: Antimicrobial activity against Aspergillus niger MTCC 281 after 48 hrs by microdilution method; conditions: MTCC 281, 48 h; summary of the method: as §1
[4] = test system: Aspergillus flavus; test: Antimicrobial activity against Aspergillus flavus MTCC 873 after 48 hrs by microdilution method; conditions: MTCC 873, 48 h; summary of the method: as §1
[5] = test system: Klebsiella pneumoniae; test: Antimicrobial activity against Klebsiella pneumoniae MTCC 3384 after 24 hrs by microdilution method; conditions: MTCC 3384, 24 h; summary of the method: as §1
[6] = test system: Escherichia coli; test: Antimicrobial activity against Escherichia coli MTCC 724 after 24 hrs by microdilution method; conditions: MTCC 724, 24 h; summary of the method: as §1
[7] = test system: Staphylococcus aureus; test: Antimicrobial activity against Staphylococcus aureus MTCC 96 after 24 hrs by microdilution method; conditions: MTCC 96, 24 h; summary of the method: as §1
[8] = test system: Bacillus cereus; test: Antimicrobial activity against Bacillus cereus MTCC 8372 after 24 hrs by microdilution method; conditions: MTCC 8372, 24 h; summary of the method: as §1
[9] = test system: Fusarium verticillioides; test: Antimicrobial activity against Fusarium moniliforme MTCC 156 at 100 ug/ml after 48 hrs by disc diffusion method; conditions: MTCC 156, 48 h, read-out: DIZ
Summary of the method: (§2)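 Agar diffusion read-out is the diameter of the inhibition zone in mm. Each test was run in six replicates and reported as mean ± standard deviation, taken from at least three determinations.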

[10] = test system: Fusarium verticillioides; test: Antimicrobial activity against Fusarium moniliforme MTCC 156 at 50 ug/ml after 48 hrs by disc diffusion method; conditions: MTCC 156, 48 h, read-out: DIZ; summary of the method: as §2
[11] = test system: Fusarium oxysporum; test: Antimicrobial activity against Fusarium oxysporum MTCC 284 at 100 ug/ml after 48 hrs by disc diffusion method; conditions: MTCC 284, 48 h, read-out: DIZ; summary of the method: as §2
[12] = test system: Fusarium oxysporum; test: Antimicrobial activity against Fusarium oxysporum MTCC 284 at 50 ug/ml after 48 hrs by disc diffusion method; conditions: MTCC 284, 48 h, read-out: DIZ; summary of the method: as §2
[13] = test system: Aspergillus niger; test: Antimicrobial activity against Aspergillus niger MTCC 281 at 100 ug/ml after 48 hrs by disc diffusion method; conditions: MTCC 281, 48 h, read-out: DIZ; summary of the method: as §2
[14] = test system: Aspergillus niger; test: Antimicrobial activity against Aspergillus niger MTCC 281 at 50 ug/ml after 48 hrs by disc diffusion method; conditions: MTCC 281, 48 h, read-out: DIZ; summary of the method: as §2
[15] = test system: Aspergillus flavus; test: Antimicrobial activity against Aspergillus flavus MTCC 873 at 100 ug/ml after 48 hrs by disc diffusion method; conditions: MTCC 873, 48 h, read-out: DIZ; summary of the method: as §2
[16] = test system: Aspergillus flavus; test: Antimicrobial activity against Aspergillus flavus MTCC 873 at 50 ug/ml after 48 hrs by disc diffusion method; conditions: MTCC 873, 48 h, read-out: DIZ; summary of the method: as §2
[17] = test system: Klebsiella pneumoniae; test: Antimicrobial activity against Klebsiella pneumoniae MTCC 3384 at 100 ug/ml after 24 hrs by disc diffusion method; conditions: MTCC 3384, 24 h, read-out: DIZ; summary of the method: as §2
[18] = test system: Escherichia coli; test: Antimicrobial activity against Escherichia coli MTCC 724 at 100 ug/ml after 24 hrs by disc diffusion method; conditions: MTCC 724, 24 h, read-out: DIZ; summary of the method: as §2
[19] = test system: Klebsiella pneumoniae; test: Antimicrobial activity against Klebsiella pneumoniae MTCC 3384 at 50 ug/ml after 24 hrs by disc diffusion method; conditions: MTCC 3384, 24 h, read-out: DIZ; summary of the method: as §2
[20] = test system: Escherichia coli; test: Antimicrobial activity against Escherichia coli MTCC 724 at 50 ug/ml after 24 hrs by disc diffusion method; conditions: MTCC 724, 24 h, read-out: DIZ; summary of the method: as §2
[21] = test system: Staphylococcus aureus; test: Antimicrobial activity against Staphylococcus aureus MTCC 96 at 100 ug/ml after 24 hrs by disc diffusion method; conditions: MTCC 96, 24 h, read-out: DIZ; summary of the method: as §2
[22] = test system: Staphylococcus aureus; test: Antimicrobial activity against Staphylococcus aureus MTCC 96 at 50 ug/ml after 24 hrs by disc diffusion method; conditions: MTCC 96, 24 h, read-out: DIZ; summary of the method: as §2
[23] = test system: Bacillus cereus; test: Antimicrobial activity against Bacillus cereus MTCC 8372 at 100 ug/ml after 24 hrs by disc diffusion method; conditions: MTCC 8372, 24 h, read-out: DIZ; summary of the method: as §2
[24] = test system: Bacillus cereus; test: Antimicrobial activity against Bacillus cereus MTCC 8372 at 50 ug/ml after 24 hrs by disc diffusion method; conditions: MTCC 8372, 24 h, read-out: DIZ; summary of the method: as §2

SMILES	MFC [1] [µg/mL]	MIC [1] [µg/mL]	MFC [2] [µg/mL]	MIC [2] [µg/mL]	MFC [3] [µg/mL]	MIC [3] [µg/mL]	MFC [4] [µg/mL]	MIC [4] [µg/mL]	MBC [5] [µg/mL]	MIC [5] [µg/mL]	MBC [6] [µg/mL]	MIC [6] [µg/mL]	MBC [7] [µg/mL]	MIC [7] [µg/mL]	MBC [8] [µg/mL]	MIC [8] [µg/mL]	zone of inhibition at 100 µg/mL [9] [mm]	zone of inhibition at 50 µg/mL [10] [mm]	zone of inhibition at 100 µg/mL [11] [mm]	zone of inhibition at 50 µg/mL [12] [mm]	other results
COc1cc(-c2nnc(-c3c(-c4cc(OC)c(OC)c(OC)c4)nn(-c4ccccc4)c3C)o2)cc(OC)c1OC	225 (≈ 403 µM)	25 (≈ 44.8 µM)	220 (≈ 394 µM)	25 (≈ 44.8 µM)	225 (≈ 403 µM)	25 (≈ 44.8 µM)	215 (≈ 385 µM)	30 (≈ 53.7 µM)	155 (≈ 277 µM)	20 (≈ 35.8 µM)	150 (≈ 269 µM)	20 (≈ 35.8 µM)	150 (≈ 269 µM)	20 (≈ 35.8 µM)	160 (≈ 286 µM)	20 (≈ 35.8 µM)	22	12	21	14	zone of inhibition at 100 µg/mL [13]: 25 mm; zone of inhibition at 50 µg/mL [14]: 11 mm; zone of inhibition at 100 µg/mL [15]: 23 mm; zone of inhibition at 50 µg/mL [16]: 18 mm; zone of inhibition at 100 µg/mL [17]: 21 mm; zone of inhibition at 100 µg/mL [18]: 36 mm; zone of inhibition at 50 µg/mL [19]: 11 mm; zone of inhibition at 50 µg/mL [20]: 21 mm; zone of inhibition at 100 µg/mL [21]: 24 mm; zone of inhibition at 50 µg/mL [22]: 10 mm; zone of inhibition at 100 µg/mL [23]: 23 mm; zone of inhibition at 50 µg/mL [24]: 12 mm
Cc1c(C(=O)NN)c(-c2ccccc2)nn1-c1ccccc1	280 (≈ 958 µM)	50 (≈ 171 µM)	270 (≈ 924 µM)	45 (≈ 154 µM)	260 (≈ 889 µM)	45 (≈ 154 µM)	275 (≈ 941 µM)	40 (≈ 137 µM)	230 (≈ 787 µM)	35 (≈ 120 µM)	240 (≈ 821 µM)	35 (≈ 120 µM)	250 (≈ 855 µM)	40 (≈ 137 µM)	260 (≈ 889 µM)	40 (≈ 137 µM)	6	4	8	3	zone of inhibition at 100 µg/mL [13]: 8 mm; zone of inhibition at 50 µg/mL [14]: 2 mm; zone of inhibition at 100 µg/mL [15]: 6 mm; zone of inhibition at 50 µg/mL [16]: 2 mm; zone of inhibition at 100 µg/mL [17]: 8 mm; zone of inhibition at 100 µg/mL [18]: 11 mm; zone of inhibition at 50 µg/mL [19]: 5 mm; zone of inhibition at 50 µg/mL [20]: 9 mm; zone of inhibition at 100 µg/mL [21]: 9 mm; zone of inhibition at 50 µg/mL [22]: 2 mm; zone of inhibition at 100 µg/mL [23]: 6 mm; zone of inhibition at 50 µg/mL [24]: 4 mm
